V-ATPase pHluor = yeast V-ATPase proton transport regulation by pHLuorin; S. cerevisiae, pHLuorin cytosolic pH fluorescence; response, % at 10 µM; hit rate 0.37% among 350,000; AID 504577; in the data active = response mostly above about 7.3%, no sharp cut-off; inactive = mostly below about 5.4%; note: actives read high
XBP1 UPR activ = adaptive UPR (XBP1) activation; CHO-XBP1 luciferase reporter, IRE1-XBP1 UPR activation, luminescence; percent of tunicamycin response, DMSO as zero; activation, % at 20 µM; hit rate 0.33% among 330,000;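 active = versus positive control, 20 µM dose yields 30% or more activation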
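Assay system: IRE1-XBP1 luciferase reporter CHO line. Input: 1000 cells/well. Buffer or medium: F12 with 10% serum. Doses: 20 µM, 1% DMSO. Times: overnight seeding at 37 °C, 6 h compound treatment at 37 °C. Technique: Steady-Glo luciferase glow luminescence, 10 min after reagent addition.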
Tb MetRS inh = Trypanosoma brucei MetRS inhibition; purified T. brucei MetRS, ATP depletion, Kinase-Glo luminescence; hit rate 0.4% among 360,000; inhibition, % at 11.9 µM;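 active = inhibition above a per-plate cutoff of the control wells' mean inhibition plus 3 SD, cut at about 5.5% in these data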
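Test system: purified T. brucei MetRS enzyme. Also added: ATP, methionine and E. coli bulk tRNA substrates. Compound: 11.9 µM single point. Schedule: 15 min enzyme-compound preincubation, 2 h reaction, 10 min detection, 25 °C. Signal: luciferase luminescence of residual ATP, Kinase-Glo. Evaluation: percent inhibition versus plate control medians. Controls: DMSO wells, low control.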
CHOP UPR activ = apoptotic UPR (CHOP) activation; hit rate 0.34% among 330,000; CHO-CHOP luciferase reporter, luminescence; percent of tunicamycin response over DMSO baseline; activation, % at 10 µM; AID 449763;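 active = at 10 µM dose, activation of 40% or more, normalized to positive control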
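Evaluation: % reporter activation, DMSO baseline versus tunicamycin full activation; System: CHO-CHOP luciferase reporter cell line; Input: 500 cells/well; Incubation: 6 h compound treatment, 37 °C; Measured by: Steady-Glo luciferase luminescence; Dosing: one dose, 10 µM in 0.5% DMSO; Buffer or medium: F12 medium, 10% FBS; Benchmarks: positive tunicamycin 10 µg/mL, negative DMSO alone.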
CHOP inhibitor = CHOP inhibition in unfolded protein response. CHO-K1 CHOP-promoter luciferase, tunicamycin-induced, 15-18 h. hit rate 3.8% among 220,000. inhibition, % at 10 µM;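 active = compounds that reduced the stress-induced luciferase reporter signal by more than about 70% of percent inhibition, limit read from the data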
Numbers stand for hits; i = inactive; nt = not tested or not shown. This is one part of a sample in which hits are shown more often than they occur.

SMILES	V-ATPase pHluor	XBP1 UPR activ	Tb MetRS inh	CHOP UPR activ	CHOP inhibitor
O=C(Cc1cccc2ccccc12)Nc1ccc(OC(F)F)c(Cl)c1	i	i	i	i	i
Clc1ccc(CSc2cc3c(nn2)-c2ccccc2CC3)cc1	i	i	i	i	77
O=c1[nH][nH]c2c1[C@H](C1CCCC1)O[C@H](CCc1ccccc1)C2	nt	nt	i	nt	nt
CN1C(=O)N(C)C2(c3ccccc3)Nn3c(s/c(=C/c4ccccc4F)c3=O)=NC12c1ccccc1 (stereo not drawn)	nt	i	nt	i	71
COc1ccc(-c2sc3cc(OC)c(OC)cc3c2-c2ccc(O)cc2)cc1	i	i	i	i	nt
O=C(NC(=S)Nc1ccc2c(c1)C(=O)c1ccccc1C2=O)c1ccc(F)cc1	nt	41.1	nt	i	i
Cc1ccc(N=CC2=C(O)CC(c3cccc(Cl)c3)CC2=O)cc1 (stereo not drawn)	i	i	i	i	i
CCc1ccccc1N(C)C(=O)CCc1nc(-c2ccc(C)cc2)no1	i	i	i	i	77.4
NC(=S)N=Nc1c(O)n(CCCl)c2ccc(Br)cc12	i	i	i	i	i
Cc1ccc(Oc2nccc(-c3ccc(Cl)cc3)n2)cc1	i	i	i	i	78
O=C(Nc1ccc(N2CCOCC2)c(S(=O)(=O)Nc2ccccc2Cl)c1)c1ccccc1	i	i	i	i	nt
c1ccc(N/N=C(\Cc2nc3ccccc3[nH]2)c2ccccc2)cc1	i	i	i	i	i
COc1ccc(Cl)c2c1[nH]c1nc(SCc3cccnc3)nnc12	i	i	i	i	86
COc1ccc(OC)c(NC(=O)C2(C)CCN2CCOc2ccccc2)c1 (stereo not drawn)	nt	nt	i	nt	nt
CCCCC1SC(N)=NC1=O (stereo not drawn)	i	nt	i	nt	nt
CCOc1ccc(N(CC(=O)NC2CCCCC2)C(=O)Cn2nnc(-c3ccc(C)o3)n2)cc1	i	i	i	i	nt
CCN(CC(=O)Nc1c(F)cccc1F)C(=O)CSC(=S)N1CCCC1	nt	i	i	i	nt
NNc1nc(Nc2ccccc2)nc(N2CCCCC2)n1	i	i	i	i	i
O=C(CSc1nnc(-c2ccc(O)cc2)o1)Nc1ccccc1Br	i	i	i	i	nt
COc1ccc(CCN(C(=O)C(F)(F)F)C(C(=O)NC2CCCC2)c2cccs2)cc1 (stereo not drawn)	i	i	i	i	80
OC(c1ccc(F)c(F)c1)c1ncc(-c2cccc(F)c2)[nH]1 (stereo not drawn)	nt	nt	i	nt	nt
CCOC(=O)Cn1c(S(=O)(=O)Cc2ccccc2Cl)nc(-c2ccccc2)c1-c1ccccc1	i	i	i	i	70.1
COc1ccc(CC(=O)N(CCC2=CCCCC2)c2c(N)n(Cc3ccccc3)c(=O)[nH]c2=O)cc1	i	nt	i	nt	nt
Cc1nc(SCC(=O)c2cc3ccccc3oc2=O)c(C#N)c(-c2ccccc2)c1C(=O)Nc1ccccc1	i	i	i	i	95
Cc1ccc(N=C2NC(=O)/C(=C/c3cccnc3)S2)c(C)c1	i	i	i	i	i
SMILES	V-ATPase pHluor	XBP1 UPR activ	Tb MetRS inh	CHOP UPR activ	CHOP inhibitor
Cc1ccc2[nH]c(C)c(/C=N/Nc3nc4ccccc4s3)c2c1	i	i	i	i	78
CCN(CC(=O)Nc1c(F)cccc1F)C(=O)c1ccc(S(=O)(=O)N(CC)c2ccccc2)cc1	i	nt	i	nt	nt
CCOC(=O)c1cccc(NC(=O)Cn2cc3c(n2)CCC(C)C3)c1 (stereo not drawn)	i	i	i	i	83
CNC(=O)OCc1nc(SC2CCCCO2)n(C)c1COC(=O)NC (stereo not drawn)	nt	nt	i	nt	nt
CCCCCCC(=O)NNC(=O)c1c(O)c2ccccc2n(CCC)c1=O	i	i	i	i	76
O=C(Nc1cccc(C(F)(F)F)c1)NC1CCCCC1	i	i	i	i	87
CCC1CCCCN1Cc1nc2c(c(=O)n(C)c(=O)n2C)n1Cc1ccccc1 (stereo not drawn)	i	i	i	i	83
CCOC(=O)C1=C(C)N=c2s/c(=C\c3ccc(O)c([N+](=O)[O-])c3)c(=O)n2C1c1ccccc1OC (stereo not drawn)	i	i	i	i	nt
Cc1onc(-c2ccccc2)c1C(=O)NNC(=S)NC(=O)c1ccc(Cl)cc1Cl	i	i	i	i	86
CCOc1ccc(NS(=O)(=O)c2ccc(C)c(C(=O)NCCCn3ccnc3)c2)cc1	i	i	i	i	i
COc1ccc(-c2nnc(N3CCC(C)CC3)c3ccccc23)cc1	i	i	i	i	85
O=C(c1cnn2c(C(F)(F)F)cc(-c3cccs3)nc12)N1CCOCC1	i	i	i	i	i
COc1cc2c(cc1NC(=O)Nc1cccc(C)c1)oc1ccccc12	i	i	i	i	90
COc1ccc(C(=O)Nc2cc(C)c3c(=O)oc4ccccc4c3n2)cc1	i	i	i	i	88
Cc1ccc(C(=O)O[C@H](C(=O)O)[C@H](OC(=O)c2ccc(C)cc2)C(=O)O)cc1 (tested in a mixture with another compound)	nt	nt	nt	nt	i
CCc1cccc(CC)c1NC(=O)COC(=O)/C(C#N)=C/c1ccc(OC)cc1	i	i	i	i	75
Cc1ccc(C(=O)NC(=S)NNC(=O)COc2ccccc2C)cc1	i	i	i	i	103
CC1CN(S(=O)(=O)c2ccc(C(=O)Nc3nnc(-c4ccc5c(c4)CCCC5)o3)cc2)CC(C)O1 (stereo not drawn)	i	i	i	i	104
CC(C1CC1)N(Cc1ccccc1)C(=S)Nc1cccc(C(F)(F)F)c1 (stereo not drawn)	i	i	i	i	75
Cc1cc(OC(=O)c2cccs2)ccc1C(C)C	i	i	i	i	87
COc1ccc(C=C(C#N)C(=O)c2ccccc2)cc1	nt	nt	i	nt	nt
CC1(C)CC(=O)C(C=NCC2CCNCC2)=C(O)C1	i	i	i	i	72
S=C(Nc1ccc(-c2nc3ccccc3[nH]2)cc1)Nc1cccnc1	i	i	i	i	nt
CCCCCCCC/C=C\CCCCCCCC(=O)NCCc1ccc(O)c(O)c1	i	i	i	148.3	i
O=C(Cn1c(=O)oc2ccccc21)Nc1ccc2c(c1)OCCO2	i	i	i	i	i
SMILES	V-ATPase pHluor	XBP1 UPR activ	Tb MetRS inh	CHOP UPR activ	CHOP inhibitor
COc1ccc(NS(=O)(=O)c2cccc(NC(=O)c3ccc(S(=O)(=O)N4CCCCCC4)cc3)c2)cc1	i	i	i	i	75
O=C1C=C(c2cccc(CO)c2)C[C@@H](c2ccc(Cl)cc2)C1	i	i	i	i	nt
CCN(c1ccc(NS(=O)(=O)c2cc(Cl)ccc2Cl)cc1)C(C)C	i	i	i	i	93.3
CCC1(C)Cc2ccccc2-c2nc(-c3ccccc3)oc(=O)c21 (stereo not drawn)	i	i	i	i	80
Cc1sc2nc(N3CCOCC3)[nH]c(=O)c2c1-c1ccccc1	i	i	i	i	i
C[C@H]1CC[C@H]2C(=O)N3[C@H](c4ccccc4Br)[C@@H](C)CC[C@H]3C(=O)N2[C@@H]1c1ccccc1Br	nt	i	nt	i	85

Compound activity from PubChem BioAssay.
